T cruzi repl: inhibitors of intracellular T. cruzi growth, primary screen, luminescence, NIH3T3 host cells | T. cruzi beta-gal in NIH3T3, 90 h | inhibition, % (no concentration beside the values) | 300,000 tested, 1.4% active;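 active = mean inhibition across valid replicates above about 55%, limit read from the data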;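 also: signal also drops with host cell toxicity which is not excluded here; higher percent means less beta-gal luminescence so fewer parasites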
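Test system: β-gal T. cruzi (Tulahuen C4) inside NIH/3T3 cells / Quantity: 5,000 cells/well / Measured by: luminescence from GalScreen with 0.05% NP40, read after 60 min / Medium: DMEM plus 2% FBS / Measure: parasite load inhibition, % / Reagent: Tulahuen C4 trypomastigotes, 5000/well / Schedule: co-culture of at least 90 h after 3 h attachment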
Calb FLC: C. albicans growth inhibition with fluconazole, primary screen, CaCi-2 strain, Alamar Blue fluorescence; 300,000 tested, 0.57% active; growth inhibition, % (no concentration beside the values); C. albicans CaCi-2 + fluconazole, 48 h;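 active = growth inhibition above about 58% in most replicates, limit read from the data, passing the limit was not always enough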;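 also: all wells also contain fluconazole at 8 µg/ml as a sub-toxic cotreatment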
Beta apoptosis: inhibitors of cytokine-induced beta cell apoptosis, primary screen, luminescence; INS-1E cytokine-induced death, ATP luminescence, 48 h; percent of positive-control rescue, neutral wells zero; protection from apoptosis, % (no concentration beside the values); 300,000 tested, 0.8% active; AID 435005, 2010;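 active = Every replicate reaches about 75%, or at least half do and their mean reaches it too, limit read from the data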;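 also: higher means more ATP so stronger rescue from cytokine killing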
SKKanGAS inh: S. pyogenes SKKanGAS growth inhibitors in kanamycin, primary screen, streptokinase expression inhibitor project, SKKanGAS strain, BacTiter-Glo luminescence; 6 h; 300,000 tested, 1.3% active; inhibition, % at 7.5 µM; AID 1662, 2009;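 active = mean replicate score, as percent of positive control median, at least 50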;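 also: strain carries kanamycin resistance gene driven by streptokinase promoter and grows in 40 µg/ml kanamycin; loss of luminescence reflects streptokinase promoter inhibition or plain growth inhibition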
CSC inhib: cancer stem cell viability inhibitors, primary screen, luminescence. cancer stem cell-like cells viability. inhibition, % at 7.5 µM. 300,000 tested, 1.1% active. AID 2717, 2010; in the data active = inhibition above about 75%; tested in HMLE shEcad cells
Mdm2-MdmX inh: inhibitors of human Mdm2-MdmX association, primary screen, cell-based, luminescence, split luciferase, SaOS-2, uHTS; inhibition, % at 8 µM; AID 485346, 2010; Protein Mdm4 (Homo sapiens) + E3 ubiquitin-protein ligase Mdm2 (Homo sapiens), …; SaOS-2 split-luciferase Mdm2/MdmX complementation; 330,000 tested, 3% active;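 active = inhibition of at least 50% at 8 µM in the primary screen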
A number is an active result; n = inactive; u = inconclusive; x = not tested or not shown. An excerpt weighted towards active compounds, which were near 5.7% of everything screened.

SMILES	T cruzi repl	Calb FLC	Beta apoptosis	SKKanGAS inh	CSC inhib	Mdm2-MdmX inh
CCO[C@H]1OC(C(=O)O)=C[C@@H](c2ccccc2)[C@@H]1CCCO	n	n	n	n	n	n
CCOc1ccc2nc(N(CCN(C)C)C(=O)c3cc4ccccc4cc3OC)sc2c1	n	n	n	n	n	n
CCOC(=O)N1CCN(C(=O)c2ccc3c(c2)N(C)C(=O)/C(=C\c2ccc(OCC)c(OC)c2)S3)CC1	n	n	x	108	n	n
CCCOc1ccc(Cc2c(Cl)nc(SC)nc2N(C)C)cc1	n	n	n	64.1	x	n
Cc1ncc2c(n1)-c1cc(F)ccc1SC2	u	n	n	n	n	n
O=C(CN1C(=O)NC2(CCCCC2)C1=O)Nc1ccc2c(c1)OCCCO2	x	x	n	x	n	n
Cc1ccc(S(=O)(=O)NCC(=O)OCC(=O)N2N=C(c3ccc(Cl)cc3)CC2c2ccco2)cc1C (stereo unspecified)	n	n	n	70	n	n
CN1CCN(S(=O)(=O)c2cccc(C(=O)Nc3cc(C(F)(F)F)ccc3N3CCCCC3)c2)CC1	n	n	n	n	87	n
CNC[C@H]1Oc2c(NS(=O)(=O)c3cccs3)cccc2C(=O)N([C@H](C)CO)C[C@@H]1C	x	x	n	x	n	n
CCN1CCN(c2ccc(S(=O)(=O)N3CCCCC3)cc2NC(=O)c2cccc(C(F)(F)F)c2)CC1	68	n	n	n	n	n
O=C(O)CN1C(=O)/C(=C\c2ccccc2OCc2ccc(Cl)cc2Cl)SC1=S	n	n	n	71	n	n
CC(=O)c1ccc(OCC(=O)OCC(=O)N(CC(C)C)c2c(N)n(Cc3ccccc3)c(=O)[nH]c2=O)cc1	x	x	x	x	x	n
O=C(NC(=S)NCc1cccnc1)c1cccc2ccccc12	63	n	n	n	n	n
O=C(COC(=O)CCCOc1ccccc1)NC1CCS(=O)(=O)C1 (stereo unspecified)	n	n	n	n	n	n
Cc1cc2nc3c(=O)n(CCc4ccccc4)c(=O)[nH]c3nc2cc1N	56.4	n	n	n	n	n
CC(C)c1ccc(N=c2c([N+](=O)[O-])nn(-c3ccc4c(c3)OCCO4)n2O)cc1	n	n	n	n	n	n
COc1ccc(C(=O)c2nccc3cc(OC)c(OC)cc23)cc1OC	x	x	n	x	n	n
CCn1c(NC(=O)C2CCCCC2)nc2ccccc21	n	n	n	n	n	n
CCOC(=O)c1cc(C)n(-c2ccc(Cl)cc2)c1C	n	n	x	n	n	n
COc1cccc(/C=C2\SC(=O)N(CCC(=O)N3CCCCC3CCO)C2=O)c1 (stereo unspecified)	n	n	n	n	n	n
COc1cc(Cl)c(C)cc1NC(=O)CN1C(=O)C2CCCCC2C1=O (stereo unspecified)	x	x	n	x	x	n
CCN(CC)S(=O)(=O)c1cccc(C(=O)Nc2nc3cc4c(cc3s2)OCCO4)c1	n	n	n	70.9	n	n
CCOC(=O)c1sc2ncnc(NCC(c3cccs3)N(C)C)c2c1C (stereo unspecified)	n	n	n	53	n	n
COc1ccnc(Oc2cccc(C(F)(F)F)c2)c1C(=O)N/C=N/OCc1ccccc1F	n	108	n	n	n	n
COc1cc(C(=O)NNC(=S)NC(=O)/C=C/c2ccccc2)cc(OC)c1OC	n	n	x	93	x	n
SMILES	T cruzi repl	Calb FLC	Beta apoptosis	SKKanGAS inh	CSC inhib	Mdm2-MdmX inh
NC(=O)N/N=C(/CCCCCC/C(=N\NC(N)=O)c1ccccc1)c1ccccc1	n	n	n	52.9	n	n
Cn1cccc1C1C=C(c2ccc(C(C)(C)C)cc2)Nc2ncnn21 (stereo unspecified)	n	n	127.1	n	n	n
COc1ccc(S(=O)(=O)CCC(=O)N2CCN(c3ccc(C(C)=O)cc3)CC2)cc1	n	n	n	n	n	n
CCN(Cc1ccccc1)C(c1ccc(C(F)(F)F)cc1)c1nnnn1C(C)(C)C (stereo unspecified)	n	n	106	n	n	n
Cc1ccc(-n2c(C)cc(/C=N/NC(N)=S)c2C)cc1	65	u	n	n	n	n
C=CCn1c(NC(=O)c2ccc(C)cc2)nc2ccccc21	61	n	n	59	n	n
CCN(CC)C(=O)C1CCCN(C(=S)Nc2cccc3ccccc23)C1 (stereo unspecified)	n	n	85	n	n	n
[O-][N+]1=c2ccc(Nc3ccccc3)cc2=NC12CCCCC2	n	107.5	106.7	n	79.6	x
O=C(O)c1ccccc1NSc1ccccc1[N+](=O)[O-]	n	n	n	n	n	n
Cc1noc(C)c1S(=O)(=O)N(C)CC(=O)NCc1ccccc1	n	n	n	n	n	n
CCc1c(C)nc2cc(-c3ccc(OC)c(OC)c3)nn2c1N1CCC(C)CC1	n	u	n	57	n	n
COc1ccc(-c2cccc([C@H]3[C@@H]4C=CC[C@@H](C)[C@@H]4C(=O)N3Cc3ccccc3)c2)cc1	x	x	x	x	x	n
O=C(Nc1nnc(-c2ccc(Cl)cc2)o1)Nc1ccccc1F	n	n	n	n	n	n
COc1ccc(C(=O)N2CCN(CCCc3ccccc3)CC2)cc1OC	n	x	n	n	n	n
Cc1cccc(/C=N\NC(=O)c2ccc(Cl)cc2)c1O	64.1	n	95.6	93.3	n	n
O=C(/C=C/c1ccc(F)cc1)NC(=S)NNC(=O)[C@H]1C[C@@H]1c1ccccc1	n	x	n	85	n	n
O=[N+]([O-])c1cc(-c2nc(-c3ccncc3)no2)cc([N+](=O)[O-])c1	n	n	n	n	x	n
CCCCn1c(NC(=O)c2ccco2)c(S(=O)(=O)c2ccc(C)cc2)c2nc3ccccc3nc21	n	n	x	n	x	x
CN(C)CCCN(C(=O)c1ccc(C(=O)c2ccccc2)cc1)c1nc2c(F)cccc2s1	n	n	n	n	n	n
CCc1nc(SCc2ccccc2C#N)n[nH]1	n	n	x	n	x	n
Clc1ccc2c(N/N=C/c3ccc(Br)cc3)ccnc2c1	n	n	n	113	98	x
Cc1cc(C)n2nc(CC(=O)NNC(=O)c3ccccc3Cl)nc2n1	n	n	n	n	n	n
COc1nc(SC)nc(Cl)c1Cc1ccc(OC(C)C)cc1	n	n	n	n	n	n
CCOc1ccc(C(=O)NC(=S)Nc2cccc(NC(=O)c3ccco3)c2)cc1[N+](=O)[O-]	n	n	n	65	n	n
Cc1cccc2nc(CNC(=O)CC3C(=O)NCCN3Cc3cccc(F)c3)cn12 (stereo unspecified)	58.5	n	n	n	n	n
O=C(COC(=O)C1CCC1)Nc1ccccc1Sc1ccccc1	n	n	n	n	n	n

Screens deposited in PubChem BioAssay by several laboratories.
